Measured values published in BindingDB's records for doi:10.1021/jm0303608 (University of Florida, 2004).

What was measured:
Melanocortin receptor 4 = Melanocortin receptor 4 (Mus musculus, UniProt P56450); assay: Effective concentration against mouse melanocortin MC4 receptor
Summary of the method: (§1)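 HEK-293 cells stably expressing the mouse receptor (calcium phosphate transfection, G418 1 mg/mL selection) were transfected with 4 μg CRE/β-galactosidase reporter. EC50 came from nonlinear least-squares fit; at least three independent experiments.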

Melanocortin receptor 3 = Melanocortin receptor 3 (Mus musculus, UniProt P33033); assay: Effective concentration against mouse Melanocortin 3 receptor; summary of the method: as §1
Melanocortin receptor 3, sequence (P33033 whole entry): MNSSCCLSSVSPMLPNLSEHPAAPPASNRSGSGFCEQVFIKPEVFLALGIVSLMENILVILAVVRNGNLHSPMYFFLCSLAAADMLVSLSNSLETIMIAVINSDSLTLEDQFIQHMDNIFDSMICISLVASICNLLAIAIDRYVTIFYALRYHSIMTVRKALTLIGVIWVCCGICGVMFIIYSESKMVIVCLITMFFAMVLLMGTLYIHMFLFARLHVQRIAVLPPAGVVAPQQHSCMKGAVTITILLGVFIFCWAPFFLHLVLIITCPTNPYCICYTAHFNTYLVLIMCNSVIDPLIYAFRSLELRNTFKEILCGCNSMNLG

Melanocortin receptor 4, sequence (P56450 whole entry): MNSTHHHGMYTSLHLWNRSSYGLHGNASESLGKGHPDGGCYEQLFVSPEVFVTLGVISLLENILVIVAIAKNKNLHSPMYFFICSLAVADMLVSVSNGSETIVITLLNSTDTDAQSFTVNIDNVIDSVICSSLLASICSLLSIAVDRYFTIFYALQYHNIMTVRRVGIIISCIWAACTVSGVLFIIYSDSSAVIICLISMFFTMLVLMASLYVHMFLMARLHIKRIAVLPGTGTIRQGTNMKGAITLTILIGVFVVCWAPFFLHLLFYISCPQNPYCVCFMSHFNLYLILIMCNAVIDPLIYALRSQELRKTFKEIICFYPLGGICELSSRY

| SMILES | Kd (Melanocortin receptor 4) [nM] | Kd (Melanocortin receptor 3) [nM] |
| --- | --- | --- |
| C[C@@H]1NC(=O)[C@H](CC(N)=O)NC(=O)[C@H](Cc2ccccc2)NC(=O)[C@H](Cc2ccccc2)NC(=O)[C@H](CCCNC(=N)N)NC(=O)[C@@H](NC(=O)[C@@H](N)Cc2ccc(O)cc2)CC(=O)NC[C@@H](C(=O)N[C@@H](Cc2ccc(O)cc2)C(N)=O)NC(=O)[C@H](Cc2ccccc2)NC1=O [Tyr-c[Asp-Arg-Phe-Phe-Asn-Ala-Phe-Dpr]-Tyr-NH2] | 1260 | – |
| C[C@@H]1NC(=O)[C@@H](CC(N)=O)NC(=O)[C@H](Cc2ccccc2)NC(=O)[C@@H](Cc2ccccc2)NC(=O)[C@H](CCCNC(=N)N)NC(=O)[C@@H](NC(=O)[C@@H](N)Cc2ccc(O)cc2)CC(=O)NC(C(=O)NN[C@H](Cc2ccc(O)cc2)C(=O)C(N)=O)NC(=O)C(=O)[C@@H](Cc2ccccc2)NC1=O (stereo partly drawn) [Tyr-c[Asp-Arg-Phe-Phe-Asn-Ala-Phe-Dpr]-Tyr-NH2] | – | 2000 |
